This is an account of results in ChEMBL document CHEMBL1135913, “Structure-based design, synthesis, and biological evaluation of irreversible human rhinovirus 3C protease inhibitors. 6. Structure-activity studies of orally bioavailable, 2-pyridone-containing peptidomimetics” (J Med Chem, 2002).

Data set [1] deals with T1, Human rhinovirus A protease (Human rhinovirus sp.) (UniProt Q4U254).
T1 sequence (whole entry): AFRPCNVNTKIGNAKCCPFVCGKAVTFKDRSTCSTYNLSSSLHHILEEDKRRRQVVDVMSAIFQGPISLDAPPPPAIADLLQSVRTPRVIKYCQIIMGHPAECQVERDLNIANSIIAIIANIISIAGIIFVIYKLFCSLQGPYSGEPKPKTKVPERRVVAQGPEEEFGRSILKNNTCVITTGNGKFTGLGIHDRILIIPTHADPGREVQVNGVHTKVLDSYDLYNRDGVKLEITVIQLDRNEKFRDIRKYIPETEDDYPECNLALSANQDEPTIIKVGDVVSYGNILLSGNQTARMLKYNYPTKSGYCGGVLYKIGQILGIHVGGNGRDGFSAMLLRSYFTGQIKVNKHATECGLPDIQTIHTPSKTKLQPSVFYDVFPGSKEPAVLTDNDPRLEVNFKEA
The data set can be described thus: cytotoxicity against HRV Protease 3CP (serotype 10). Format: functional.

The nature of data set [2]: Half life period after 15 mg/kg iv dose in Dogs. Type of data set: ADME, organism-based, Canis lupus familiaris. The arrangement: dose 15 mg/kg, route intravenous. The following applies: dog, in vivo. Summed up: (§1)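 Dogs (n = 3) received the compound iv or orally in 80:20 propylene glycol:water at 15.0 mg/mL. Blood was sampled periodically for up to 24 h. Plasma levels were measured by LC-MS (detection limit 5 ng/mL). Parameters came from noncompartmental analysis of each animal's concentration–time data.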

Data set [3] addresses T1, Human rhinovirus A protease (Human rhinovirus sp.). The data set can be described thus: cytotoxicity against HRV Protease 3CP (serotype 19). Type of data set: functional.
The species named for data set [4] is Homo sapiens. The data set can be described thus: Half life upon exposure to human plasma.
In data set [5] the target is T1, Human rhinovirus A protease (Human rhinovirus sp.). The data set can be described thus: cytotoxicity against HRV Protease 3CP (serotype 2). Format: functional.
Data set [6] shares this target. The data set can be described thus: cytotoxicity against HRV Protease 3CP (serotype 9). Format: functional.
For data set [7] the target is unchanged. The data set can be described thus: cytotoxicity against HRV Protease 3CP (serotype 13). Format: functional.
The nature of data set [8]: Tmax value after 30 mg/kg po dose in Dogs. Format: ADME, organism-based, Canis lupus familiaris. The arrangement: dose 30 mg/kg, route oral. The following applies: dog, in vivo. Summed up:
as §1

In data set [9] the target is T1, Human rhinovirus A protease (Human rhinovirus sp.). The data set can be described thus: (§2) cytotoxicity against HRV Protease 3CP (serotype 14). Format: functional.
A short description of data set [10]: Volume distribution after 15 mg/kg iv dose in Dogs. Format: ADME, organism-based, Canis lupus familiaris. More on the design: dose 15 mg/kg, route intravenous. Conditions: dog, in vivo, read-out: V. In short, it runs like this:
as §1

Data set [11] concerns the target T1, Human rhinovirus A protease (Human rhinovirus sp.). The data set can be described thus: cytotoxicity against HRV Protease 3CP (serotype 3). Type of data set: functional.
Data set [12] is described as follows: Cmax value after 15 mg/kg iv dose in Dogs. More on the design: dose 15 mg/kg, route intravenous. Conditions: dog, in vivo. Type of data set: ADME, organism-based, Canis lupus familiaris. Summed up:
as §1

Data set [13] deals with T1, Human rhinovirus A protease (Human rhinovirus sp.). The data set can be described thus: cytotoxicity against HRV Protease 3CP (serotype 23). Type of data set: functional.
Data set [14] is described as follows: Oral bioavailability after 30 mg/kg po dose in Dogs. Type of data set: ADME, organism-based, Canis lupus familiaris. The following applies: dog, in vivo. Summed up: as §1
Data set [15] in a line: AUC value after 30 mg/kg po dose in Dogs. The following applies: dog, plasma. More on the design: dose 30 mg/kg, route oral. Format: ADME, organism-based, Canis lupus familiaris. In short, it runs like this:
as §1

Data set [16] in a line: Tmax value after 15 mg/kg iv dose in Dogs. Format: ADME, organism-based, Canis lupus familiaris. The arrangement: dose 15 mg/kg, route intravenous. Conditions: dog, in vivo. In short, it runs like this: as §1
The target of data set [17] is T1, Human rhinovirus A protease (Human rhinovirus sp.). The data set can be described thus: cytotoxicity against HRV Protease 3CP (serotype 25). Type of data set: functional.
Data set [18] is filed under the species Homo sapiens. The data set can be described thus: Loss of compound (%metabolized) after 30 min exposure to human liver microsomes. The following applies: read-out: Metabolism.
Data set [19] in a line: Plasma clearance after 30 mg/kg po dose in Dogs. Format: ADME, organism-based, Canis lupus familiaris. More on the design: dose 30 mg/kg, route oral. The following applies: dog. In short, it runs like this: as §1
Data set [20] deals with T1, Human rhinovirus A protease (Human rhinovirus sp.). The data set can be described thus: cytotoxicity against HRV Protease 3CP (serotype 1A). Format: functional.
The target is the same in data set [21]. The data set can be described thus: cytotoxicity against HRV Protease 3CP (serotype 11). Type of data set: functional.
Data set [22] shares this target. The data set can be described thus: cytotoxicity against HRV Protease 3CP (serotype 78). Type of data set: functional.
Data set [23] is described as follows: Half life period after 30 mg/kg po dose in Dogs. The following applies: dog, in vivo. Type of data set: ADME, organism-based, Canis lupus familiaris. More on the design: dose 30 mg/kg, route oral. In short, it runs like this:
as §1

Data set [24] is described as follows: AUC value after 15 mg/kg iv dose in Dogs. Type of data set: ADME, organism-based, Canis lupus familiaris. The arrangement: dose 15 mg/kg, route intravenous. Conditions: dog, plasma. In short, it runs like this:
as §1

The nature of data set [25]: Plasma clearance after 15 mg/kg iv dose in Dogs. Conditions: dog. More on the design: dose 15 mg/kg, route intravenous. Format: ADME, organism-based, Canis lupus familiaris. In short, it runs like this: as §1
Data set [26] concerns the target T1, Human rhinovirus A protease (Human rhinovirus sp.). The data set can be described thus: cytotoxicity against HRV Protease 3CP (serotype 16). Type of data set: functional.
Data set [27] shares this target. The data set can be described thus: cytotoxicity against HRV Protease 3CP (serotype Hanks). Format: functional.
The next data set deals with Canis familiaris. The data set can be described thus: Volume distribution after 30 mg/kg po dose in Dogs. Type of data set: ADME, organism-based, Canis lupus familiaris. The arrangement: dose 30 mg/kg, route oral. The following applies: dog, in vivo. In short, it runs like this: as §1
Data set [28] is described as follows: Cmax value after 30 mg/kg po dose in Dogs. The arrangement: dose 30 mg/kg, route oral. Type of data set: ADME, organism-based, Canis lupus familiaris. Conditions: dog, in vivo. Summed up: as §1
Data set [29] concerns the target T1, Human rhinovirus A protease (Human rhinovirus sp.). The data set can be described thus: cytotoxicity against HRV Protease 3CP (serotype 39). Format: functional.
For data set [30] the target is unchanged. The data set can be described thus: cytotoxicity against Human Rhinovirus Protease 3C (serotype 1A). Type of data set: functional.
For data set [31] the target is unchanged. The data set can be described thus: cytotoxicity against Human Rhinovirus Protease 3C (serotype 10). Type of data set: functional.
The target is the same in data set [32]. The data set can be described thus: cytotoxicity against Human Rhinovirus Protease 3C (serotype 14). Format: functional.
Data set [33] has the same target. The data set can be described thus: Inhibitory activity against Human Rhinovirus Protease 3C (serotype 14). Conditions: Rhinovirus B.
Data set [34] has as its target T2, Human rhinovirus A protease (Human rhinovirus sp., UniProt Q4U254).
T2 sequence (Q4U254 whole entry): T1 sequence (whole entry)
The data set can be described thus: Inhibition of HRV Protease 3CP (serotype 14). The arrangement: species or system Rhinovirus B.

In data set [35] the target is T1, Human rhinovirus A protease (Human rhinovirus sp.). The data set is described as §2.
Data set [36] is described as follows: Loss of compound (%metabolized) after 30 min exposure to human liver microsomes. Format: ADME, Microsome. The following applies: read-out: Metabolism. Summed up: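 Pooled human liver microsomes (1 mg/mL, 6–8 livers) with 2 mM NADPH in 100 mM potassium phosphate pH 7.4 were preincubated 1 min at 37 °C. Compound was added at 25 μM and incubated 30 min, then quenched with acetonitrile. Loss was measured against time-zero controls by reversed-phase HPLC with UV at 215 nm.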

A short description of data set [37]: Half life upon exposure to human plasma. Format: ADME, cell-free. Summed up: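 Pooled heparinized human plasma from 10 donors (stored at -70 °C), or 100 mM potassium phosphate buffer pH 7.4, n = 3 each. Compound added from fresh 5 mM acetonitrile stock to 25 μM final. Incubated at 37 °C for 1–3 h with regular sampling, acetonitrile precipitation, HPLC-UV at 212 nm. Half-life from linear regression of mean concentration–time data.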

For `Cc1cc(C(=O)Nc2cccn([C@@H](Cc3ccc(F)c(F)c3)C(=O)N[C@H](/C=C/C(=O)OC(C)C)C[C@@H]3CCNC3=O)c2=O)no1`, the CC50 in data set [1], in data set [3], in data set [5], in [6], in [7] and in data set [9] was greater than 10 µM each time. Also, the half-maximal cytotoxic concentration (CC50) in data set [11], in [13], in data set [17], in data set [20], in data set [21] and in [22] was greater than 10 µM in each case. Besides, the 50% cytotoxic concentration (CC50) in data set [26], in data set [27] and in data set [29] was greater than 10 µM throughout. Further, the half-life in [2] was 3.23 h; in the data set listed under Homo sapiens [4] it was 9.7 h; in data set [23], 3.4 h. For the same molecule, the Tmax in data set [8] was 1.17 h; in [16] it was 4 min. In addition, the Vd in data set [10] turned out to be 4.2 L/kg. Moreover, the Cmax is 10600 ng/mL in data set [12] and 3500 ng/mL in [28]. Further, in data set [14], the bioavailability turned out to be 48%. Besides, the AUC in [15] was 16300 ng·h/mL; in data set [24], 17100 ng·h/mL. Besides, in the data set listed under Homo sapiens [18], the metabolised at 0.5 h came out at 55%. Also, in [19], the apparent clearance CL/F stood at 33 mL/min/kg. For the same molecule, the clearance in data set [25] turned out to be 14.7 mL/min/kg. This molecule also showed a V in the data set with Canis familiaris of 9.6 L/kg.
Consider `CCOC(=O)/C=C/[C@H](CCC(N)=O)NC(=O)[C@H](Cc1ccccc1)n1cccc(NC(=O)OCc2ccccc2)c1=O`, for which the CC50 in data set [30] was greater than 10 µM; in data set [31], greater than 10 µM; in [32] it was 50 µM.
The molecule `CCOC(=O)/C=C/[C@H](CCC(N)=O)NC(=O)[C@H](Cc1ccccc1)n1ccc(C)c(NC(=O)OCc2ccccc2)c1=O` yielded a K obs / 1 in [33] of 25800 M⁻¹ s⁻¹.
As to `CCOC(=O)/C=C/[C@H](CCC(N)=O)NC(=O)[C@H](CC1CCCCC1)n1cccc(NC(=O)OCc2ccccc2)c1=O`, in [33], the K obs / 1 was 6500 M⁻¹ s⁻¹. The EC50 in [34] was found to be 0.178 µM. In addition, the CC50 in [35] was greater than 10 µM.
As to `CCOC(=O)/C=C/[C@H](C[C@@H]1CCNC1=O)NC(=O)[C@H](Cc1ccc(F)c(F)c1)n1cccc(NC(=O)c2cc(C)on2)c1=O`, the CC50 in data set [1], in data set [9] and in [20] was greater than 10 µM each time. This molecule showed a K obs / 1 in [33] of 1.8e+06 M⁻¹ s⁻¹. Moreover, in data set [34], the EC50 is 0.001 µM. Moreover, the metabolised at 0.5 h in data set [36] stood at 80%. In addition, the half-life in data set [37] is 1.4 h.
As to `Cc1cc(CCCOc2c(C)cc(-c3noc(C(F)(F)F)n3)cc2C)on1` [PLECONARIL], in [34], the EC50 is 0.058 µM. In addition, the CC50 in data set [35] was greater than 10 µM.
`CCOC(=O)/C=C/[C@H](CCC(N)=O)NC(=O)[C@H](Cc1ccccc1)n1ccc(C)c(NC(=O)c2cc(C)on2)c1=O`: the K obs / 1 in data set [33] is 116000 M⁻¹ s⁻¹.
In data set [33], `CCOC(=O)/C=C/[C@H](CCC(N)=O)NC(=O)[C@H](Cc1ccccc1)n1cccc(NC(=O)C2CCCC2)c1=O` returned a K obs / 1 of 37400 M⁻¹ s⁻¹. This molecule showed a 50% effective concentration (EC50) in data set [34] of 0.034 µM. In addition, the CC50 in data set [35] is greater than 10 µM.
Take `CCOC(=O)c1ccc(OCCC2CCN(c3ccc(C)nn3)CC2)cc1` [PIRODAVIR]: in [34], the EC50 was found to be 0.044 µM. This molecule also came in with a CC50 in data set [35] greater than 10 µM.
For the molecule `CCOC(=O)/C=C/[C@H](CCC(N)=O)NC(=O)[C@H](Cc1ccccc1)n1cccc(NC(=O)C(C)(C)C)c1=O`, the K obs / 1 in data set [33] stood at 5040 M⁻¹ s⁻¹. Besides, the 50% effective concentration (EC50) in data set [34] was determined as 0.518 µM. Also, in data set [35], the CC50 is greater than 10 µM.
In the same order, the values of `CCOC(=O)/C=C/[C@H](CCC(N)=O)NC(=O)[C@H](Cc1ccccc1)n1cccc(NC(=O)c2cc(Cl)on2)c1=O` are 134000 M⁻¹ s⁻¹, 0.024 µM and greater than 10 µM.
